Assay results published in ChEMBL document CHEMBL4011638, “Semisynthetic Flavone-Derived Antimicrobials with Therapeutic Potential against Methicillin-Resistant Staphylococcus aureus (MRSA)” (J Med Chem, 2017).
≈ marks a conversion by molar mass, not a printed value. Calls of active or inactive are those of the source. The calls are words filed in the database; no cut-off is given here.

Key:
Staphylococcus aureus [1] = experiment: Antibacterial activity against methicillin-resistant Staphylococcus aureus DM 21455 after 24 hrs by broth microdilution method; format: functional; conditions: DM 21455, 24 h
How it was run: (§1)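 Broth microdilution per CLSI in cation-adjusted Mueller−Hinton broth, in tubes. Compounds dissolved in H2O or DMF, then diluted in PBS to 1000 μg/mL stocks. Serial 2-fold dilutions were made, with final DMF 2.5%. Organisms were grown on TSA at 35 °C for 20 h and adjusted to ~5× 10^5 CFU/mL. Tubes were incubated at 35 °C for 24 h. MIC was the lowest concentration with no visible growth versus control. Biological replicates.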

Bacillus cereus = experiment: Antibacterial activity against Bacillus cereus ATCC 11778 after 24 hrs by broth microdilution method; format: functional; conditions: ATCC 11778, 24 h
How it was run: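 MIC by CLSI broth microdilution in cation-adjusted Mueller–Hinton broth, tubes. Compounds in H2O or DMF, diluted in PBS to 1000 μg/mL stocks, then serial 2-fold dilutions (final DMF 2.5%). Inoculum ~5×10^5 CFU/mL from TSA plates grown 35 °C 20 h. Incubation 35 °C 24 h; MIC = no visible growth vs control. Biological replicates.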

Staphylococcus aureus [2] = experiment: Antibacterial activity against Staphylococcus aureus DM4001R after 24 hrs by broth microdilution method; format: functional; how it was run: as §1
Staphylococcus aureus [3] = experiment: Antibacterial activity against methicillin-resistant Staphylococcus aureus DM 9808R after 24 hrs by broth microdilution method; format: functional; how it was run: as §1
Staphylococcus aureus [4] = experiment: Antibacterial activity against methicillin-resistant Staphylococcus aureus ATCC 43300 after 24 hrs by broth microdilution method; format: functional; conditions: ATCC 43300, 24 h; how it was run: as §1
Staphylococcus aureus [5] = experiment: Antibacterial activity against methicillin-resistant Staphylococcus aureus DB6506 after 24 hrs by broth microdilution method; format: functional; conditions: DB6506, 24 h; how it was run: as §1
Staphylococcus aureus [6] = experiment: Antibacterial activity against methicillin-sensitive Staphylococcus aureus ATCC 29213 after 24 hrs by broth microdilution method; format: functional; conditions: ATCC 29213, 24 h; how it was run: as §1
Staphylococcus aureus [7] = experiment: Antibacterial activity against methicillin-sensitive Staphylococcus aureus ATCC 29737 after 24 hrs by broth microdilution method; format: functional; conditions: ATCC 29737, 24 h; how it was run: as §1
Staphylococcus aureus [8] = experiment: Antibacterial activity against methicillin-sensitive Staphylococcus aureus ATCC 6538 after 24 hrs by broth microdilution method; format: functional; conditions: ATCC 6538, 24 h; how it was run: as §1
[9] = Ratio of HC50 for New Zealand white rabbit RBC to MIC for methicillin-sensitive Staphylococcus aureus DM4583R
How it was run: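 HC50 measured on fresh New Zealand white rabbit RBCs, washed three times in PBS, at 4% v/v final. Cells were incubated with 2-fold serial dilutions (DMF final 0.5%) at 37 °C for 1 h, then centrifuged. Supernatant absorbance was read at 576 nm, with PBS as 0% and 2% Triton X-100 as 100% lysis. HC50 is the concentration lysing 50% of cells, divided by MIC from broth microdilution.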

Staphylococcus aureus [10] = experiment: Antibacterial activity against methicillin-resistant Staphylococcus aureus DB68004 after 24 hrs by broth microdilution method; format: functional; conditions: DB68004, 24 h; how it was run: as §1
Staphylococcus aureus [11] = experiment: Antibacterial activity against methicillin-sensitive Staphylococcus aureus DM4400R after 24 hrs by broth microdilution method; format: functional; how it was run: as §1
Staphylococcus aureus [12] = experiment: Antibacterial activity against methicillin-resistant Staphylococcus aureus ATCC 700699 after 24 hrs by broth microdilution method; format: functional; conditions: ATCC 700699, 24 h; how it was run: as §1
Staphylococcus aureus [13] = experiment: Antibacterial activity against methicillin-sensitive Staphylococcus aureus DM4583R after 24 hrs by broth microdilution method; format: functional; how it was run: as §1
Staphylococcus aureus [14] = experiment: Antibacterial activity against methicillin-sensitive Staphylococcus aureus DM4299 after 24 hrs by broth microdilution method; format: functional; conditions: DM4299, 24 h; how it was run: as §1
Staphylococcus aureus [15] = experiment: Antibacterial activity against methicillin-resistant Staphylococcus aureus BAA-38 after 24 hrs by broth microdilution method; format: functional; conditions: BAA-38, 24 h; how it was run: as §1
Staphylococcus aureus [16] = experiment: Antibacterial activity against methicillin-resistant Staphylococcus aureus DB57964 after 24 hrs by broth microdilution method; format: functional; conditions: DB57964, 24 h; how it was run: as §1
Lipid bilayer = experiment: Membrane permeabilization activity in DOPE/DOPG large unilamellar liposomes assessed as leakage of calcein at 1:4 to 1:8 compound to lipid ratio by fluorescence assay
Staphylococcus aureus [17] = experiment: Induction of plasma membrane permeability in methicillin-resistant Staphylococcus aureus DM9808R assessed as increase in fluorescence intensity at 12.5 ug/ml measured every 1 sec for 50 mins by SYTOX green dye based fluorimetric assay; format: functional
How it was run: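 Exponential-phase MRSA DM9808R grown on TSA, washed twice and resuspended in PBS (10 mM, pH 7) to OD600 0.2. Cells were loaded with 0.3 μM SYTOX Green in the dark until fluorescence stabilized. Test samples were then added (final DMF 0.5%). Fluorescence at ex 504/em 523 nm was recorded every 1 s for 50 min. Biological replicates.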

Compound: COc1ccc(-c2oc3c(CC=C(C)C)c(OCCBr)cc(O)c3c(=O)c2OCCBr)cc1
- MIC (Staphylococcus aureus [1]): 5 µM
- MIC (Bacillus cereus): 5 µM
- MIC (Staphylococcus aureus [2]): 5 µM
- MIC (Staphylococcus aureus [3]): 10 µM

Compound: N=C(N)NCCCCC(=O)Nc1cc(C(F)(F)F)cc(NC(=O)c2cc(C(=O)Nc3cc(C(F)(F)F)cc(NC(=O)CCCCNC(=N)N)c3O[C@@H]3CCNC3)ncn2)c1O[C@@H]1CCNC1 [BRILACIDIN]
- MIC (Staphylococcus aureus [4]): 1 µg/mL (≈ 1.07 µM)
- MIC (Staphylococcus aureus [5]): 1 µg/mL (≈ 1.07 µM)
- MIC (Staphylococcus aureus [6]): 1 µg/mL (≈ 1.07 µM)
- MIC (Staphylococcus aureus [7]): 1 µg/mL (≈ 1.07 µM)
- MIC (Staphylococcus aureus [8]): 1 µg/mL (≈ 1.07 µM)
- Ratio [9]: 558
- MIC (Staphylococcus aureus [10]): 1 µg/mL (≈ 1.07 µM)
- MIC (Staphylococcus aureus [11]): 1 µg/mL (≈ 1.07 µM)
- MIC (Staphylococcus aureus [12]): 1 µg/mL (≈ 1.07 µM)
- MIC (Staphylococcus aureus [13]): 1 µg/mL (≈ 1.07 µM)
- MIC (Staphylococcus aureus [14]): 1 µg/mL (≈ 1.07 µM)
- MIC (Staphylococcus aureus [15]): 1 µg/mL (≈ 1.07 µM)
- MIC (Staphylococcus aureus [16]): 1 µg/mL (≈ 1.07 µM)

Compound: COC(=O)[C@H](CCCNC(=N)N)NC(=O)[C@H](CCCNC(=N)N)NC(=O)COc1cc(O)c2c(=O)c(OCC(=O)N[C@@H](CCCNC(=N)N)C(=O)N[C@@H](CCCNC(=N)N)C(=O)OC)c(-c3ccc(OC)cc3)oc2c1CC=C(C)C
- MIC (Staphylococcus aureus [1]): 11 µM
- MIC (Bacillus cereus): 11 µM
- MIC (Staphylococcus aureus [2]): 5.5 µM
- MIC (Staphylococcus aureus [3]): 5.5 µM

Compound: H-GIGKFLKKAKKFGKAFVKILKK-OH
- MIC (Staphylococcus aureus [4]): 16 to 64 µg/mL
- MIC (Staphylococcus aureus [5]): 16 to 64 µg/mL
- MIC (Staphylococcus aureus [6]): 16 to 64 µg/mL
- MIC (Staphylococcus aureus [7]): 16 to 64 µg/mL
- MIC (Staphylococcus aureus [8]): 16 to 64 µg/mL
- Ratio [9]: 2 to 8
- MIC (Staphylococcus aureus [10]): 16 to 64 µg/mL
- MIC (Staphylococcus aureus [11]): 16 to 64 µg/mL
- MIC (Staphylococcus aureus [12]): 16 to 64 µg/mL
- MIC (Staphylococcus aureus [13]): 16 to 64 µg/mL
- MIC (Staphylococcus aureus [14]): 16 to 64 µg/mL
- MIC (Staphylococcus aureus [15]): 16 to 64 µg/mL
- MIC (Staphylococcus aureus [16]): 16 to 64 µg/mL

Compound: COC(=O)[C@H](CCCNC(=N)N)NC(=O)COc1cc(O)c2c(=O)c(O)c(-c3ccc(OC)cc3)oc2c1CC=C(C)C
- MIC (Staphylococcus aureus [1]): 10.4 µM
- MIC (Bacillus cereus): 10.4 µM
- MIC (Staphylococcus aureus [2]): 5.2 µM
- MIC (Staphylococcus aureus [3]): 5.2 µM

Compound: COc1ccc(-c2oc3c(CC=C(C)C)c(OCC(=O)N[C@@H](CCCNC(=N)N)C(=O)OC(C)(C)C)cc(O)c3c(=O)c2OCC(=O)N[C@@H](CCCNC(=N)N)C(=O)OC(C)(C)C)cc1
- MIC (Staphylococcus aureus [1]): 6.8 µM
- MIC (Bacillus cereus): 3.4 µM
- MIC (Staphylococcus aureus [2]): 3.4 µM
- MIC (Staphylococcus aureus [3]): 3.4 µM

Compound: COc1ccc(-c2oc3c(CC=C(C)C)c(O)cc(O)c3c(=O)c2O)cc1 [ICARITIN]
- MIC (Staphylococcus aureus [4]): 50 µg/mL (≈ 136 µM)
- MIC (Staphylococcus aureus [5]): 50 µg/mL (≈ 136 µM)
- MIC (Staphylococcus aureus [6]): 50 µg/mL (≈ 136 µM)
- MIC (Staphylococcus aureus [1]): 50 µg/mL
- MIC (Staphylococcus aureus [7]): 50 µg/mL (≈ 136 µM)
- MIC (Staphylococcus aureus [8]): 50 µg/mL (≈ 136 µM)
- Ratio [9]: > 8
- MIC (Bacillus cereus): 136 µM
- Activity (Lipid bilayer): < 5%
- MIC (Staphylococcus aureus [10]): 50 µg/mL (≈ 136 µM)
- MIC (Staphylococcus aureus [11]): 50 µg/mL (≈ 136 µM)
- MIC (Staphylococcus aureus [12]): 50 µg/mL (≈ 136 µM)
- Activity (Staphylococcus aureus [17]): inactive
- MIC (Staphylococcus aureus [13]): 50 µg/mL (≈ 136 µM)
- MIC (Staphylococcus aureus [14]): 50 µg/mL (≈ 136 µM)
- MIC (Staphylococcus aureus [15]): 50 µg/mL (≈ 136 µM)
- MIC (Staphylococcus aureus [16]): 50 µg/mL (≈ 136 µM)
- MIC (Staphylococcus aureus [2]): 50 µg/mL
- MIC (Staphylococcus aureus [3]): 50 µg/mL

Compound: CN[C@H](CC(C)C)C(=O)N[C@H]1C(=O)N[C@@H](CC(N)=O)C(=O)N[C@H]2C(=O)N[C@H]3C(=O)N[C@H](C(=O)N[C@H](C(=O)O)c4cc(O)cc(O)c4-c4cc3ccc4O)[C@H](O)c3ccc(c(Cl)c3)Oc3cc2cc(c3O[C@@H]2O[C@H](CO)[C@@H](O)[C@H](O)[C@H]2O[C@H]2C[C@](C)(N)[C@H](O)[C@H](C)O2)Oc2ccc(cc2Cl)[C@H]1O [VANCOMYCIN]
- MIC (Staphylococcus aureus [4]): 0.78 µg/mL (≈ 0.538 µM)
- MIC (Staphylococcus aureus [5]): 0.78 µg/mL (≈ 0.538 µM)
- MIC (Staphylococcus aureus [6]): 1.56 µg/mL (≈ 1.08 µM)
- MIC (Staphylococcus aureus [1]): 1.1 µM
- MIC (Staphylococcus aureus [7]): 0.78 µg/mL (≈ 0.538 µM)
- MIC (Staphylococcus aureus [8]): 0.78 µg/mL (≈ 0.538 µM)
- MIC (Bacillus cereus): 1.1 µM
- MIC (Staphylococcus aureus [10]): 1.56 µg/mL (≈ 1.08 µM)
- MIC (Staphylococcus aureus [11]): 0.78 µg/mL (≈ 0.538 µM)
- MIC (Staphylococcus aureus [12]): 1.56 µg/mL (≈ 1.08 µM)
- MIC (Staphylococcus aureus [13]): 1.56 µg/mL (≈ 1.08 µM)
- MIC (Staphylococcus aureus [14]): 1.56 µg/mL (≈ 1.08 µM)
- MIC (Staphylococcus aureus [15]): 1.56 µg/mL (≈ 1.08 µM)
- MIC (Staphylococcus aureus [16]): 0.78 µg/mL (≈ 0.538 µM)
- MIC (Staphylococcus aureus [2]): 1.1 µM
- MIC (Staphylococcus aureus [3]): 2.2 µM

Compound: COC(=O)[C@H](Cc1cnc[nH]1)NC(=O)COc1cc(O)c2c(=O)c(OCC(=O)N[C@@H](Cc3cnc[nH]3)C(=O)OC)c(-c3ccc(OC)cc3)oc2c1CC=C(C)C
- MIC (Staphylococcus aureus [1]): > 63.5 µM
- MIC (Bacillus cereus): > 63.5 µM
- Activity (Lipid bilayer): < 5%
- Activity (Staphylococcus aureus [17]): inactive
- MIC (Staphylococcus aureus [2]): > 63.5 µM
- MIC (Staphylococcus aureus [3]): > 63.5 µM

Compound: CCN(CC)CCCCOc1cc(O)c2c(=O)c(OCCCCN(CC)CC)c(-c3ccc(OC)cc3)oc2c1CC=C(C)C
- MIC (Staphylococcus aureus [1]): 12.5 µg/mL
- MIC (Bacillus cereus): 6.25 µg/mL
- MIC (Staphylococcus aureus [2]): 25 µg/mL
- MIC (Staphylococcus aureus [3]): 12.5 µg/mL
